Source: ChEMBL document CHEMBL3864182, “Discovery and Optimization of a Novel Triazole Series of GPR142 Agonists for the Treatment of Type 2 Diabetes” (ACS Med Chem Lett, 2016)
Values after ≈ are worked out from the molar mass of the structure shown. Active and inactive are the calls of the source. No cut-off for these calls is given here.

Legend:
[1] = Metabolic stability in mouse liver microsomes assessed as compound remaining at 1 uM measured after 30 mins; type: ADME; conditions: read-out: Stability
[2] = Metabolic stability in human liver microsomes assessed as compound remaining at 1 uM measured after 30 mins; type: ADME; conditions: read-out: Stability
[3] = Unbound clearance in Sprague-Dawley rat plasma at 1 mg/kg, iv or 2 mg/kg, po; type: ADME, organism-based; conditions: in vivo
Procedure, shortened: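 Rat pharmacokinetic study; plasma clearance corrected for plasma protein binding as Clu = Clp/fu, where fu is the unbound fraction in plasma.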

[4] = biological target: T1, Probable G-protein coupled receptor 142 (Mus musculus, UniProt Q7TQN9); experiment: Agonist activity at mouse GPR142 expressed in CHO cells measured for 3 to 5 mins by Fluo-4AM dye-based FLIPR assay; type: cell-based
T1 sequence (Q7TQN9 whole entry): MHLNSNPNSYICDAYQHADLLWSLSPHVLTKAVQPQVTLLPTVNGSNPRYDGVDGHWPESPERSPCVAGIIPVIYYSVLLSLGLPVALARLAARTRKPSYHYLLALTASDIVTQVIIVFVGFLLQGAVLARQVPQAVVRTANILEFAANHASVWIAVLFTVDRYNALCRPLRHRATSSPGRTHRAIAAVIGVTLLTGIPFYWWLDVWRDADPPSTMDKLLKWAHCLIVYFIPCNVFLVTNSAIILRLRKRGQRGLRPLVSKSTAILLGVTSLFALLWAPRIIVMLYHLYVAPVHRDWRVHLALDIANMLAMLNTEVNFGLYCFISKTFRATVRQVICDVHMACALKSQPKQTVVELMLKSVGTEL

Mus musculus [5] = experiment: Antihyperglycemic activity in fasted C57BL/6 mouse assessed as reduction in glucose AUC administered prior to dextrose challenge measured after 90 mins by oral glucose tolerance test; type: functional
Cytochrome P450 2D6 = Cytochrome P450 2D6 (Homo sapiens, UniProt P10635); experiment: Inhibition of CYP2D6 (unknown origin); type: ADME
Cytochrome P450 2D6, sequence (P10635 whole entry): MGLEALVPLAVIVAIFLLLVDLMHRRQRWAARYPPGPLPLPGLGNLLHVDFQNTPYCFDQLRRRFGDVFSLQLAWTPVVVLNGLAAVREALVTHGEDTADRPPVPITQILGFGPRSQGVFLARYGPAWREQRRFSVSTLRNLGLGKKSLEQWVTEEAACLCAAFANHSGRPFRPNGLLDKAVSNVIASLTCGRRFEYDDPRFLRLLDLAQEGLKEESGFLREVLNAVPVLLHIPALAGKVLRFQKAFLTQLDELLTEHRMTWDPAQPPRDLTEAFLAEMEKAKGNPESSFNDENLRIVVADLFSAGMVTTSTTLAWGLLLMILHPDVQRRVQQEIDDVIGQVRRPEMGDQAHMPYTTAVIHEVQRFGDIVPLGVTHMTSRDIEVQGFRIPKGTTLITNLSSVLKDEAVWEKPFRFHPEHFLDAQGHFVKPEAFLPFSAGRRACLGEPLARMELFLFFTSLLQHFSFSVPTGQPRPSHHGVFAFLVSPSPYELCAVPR

[6] = Oral bioavailability in Sprague-Dawley rat at 2 mg/kg; type: ADME, organism-based; conditions: in vivo
[7] = Metabolic stability in rat liver microsomes assessed as compound remaining at 1 uM measured after 30 mins; type: ADME; conditions: read-out: Stability
[8] = biological target: Voltage-dependent L-type calcium channel subunit alpha-1C (Homo sapiens, UniProt Q13936); experiment: Inhibition of Cav1.2 (unknown origin)
Voltage-dependent L-type calcium channel subunit alpha-1C, sequence (Q13936 whole entry): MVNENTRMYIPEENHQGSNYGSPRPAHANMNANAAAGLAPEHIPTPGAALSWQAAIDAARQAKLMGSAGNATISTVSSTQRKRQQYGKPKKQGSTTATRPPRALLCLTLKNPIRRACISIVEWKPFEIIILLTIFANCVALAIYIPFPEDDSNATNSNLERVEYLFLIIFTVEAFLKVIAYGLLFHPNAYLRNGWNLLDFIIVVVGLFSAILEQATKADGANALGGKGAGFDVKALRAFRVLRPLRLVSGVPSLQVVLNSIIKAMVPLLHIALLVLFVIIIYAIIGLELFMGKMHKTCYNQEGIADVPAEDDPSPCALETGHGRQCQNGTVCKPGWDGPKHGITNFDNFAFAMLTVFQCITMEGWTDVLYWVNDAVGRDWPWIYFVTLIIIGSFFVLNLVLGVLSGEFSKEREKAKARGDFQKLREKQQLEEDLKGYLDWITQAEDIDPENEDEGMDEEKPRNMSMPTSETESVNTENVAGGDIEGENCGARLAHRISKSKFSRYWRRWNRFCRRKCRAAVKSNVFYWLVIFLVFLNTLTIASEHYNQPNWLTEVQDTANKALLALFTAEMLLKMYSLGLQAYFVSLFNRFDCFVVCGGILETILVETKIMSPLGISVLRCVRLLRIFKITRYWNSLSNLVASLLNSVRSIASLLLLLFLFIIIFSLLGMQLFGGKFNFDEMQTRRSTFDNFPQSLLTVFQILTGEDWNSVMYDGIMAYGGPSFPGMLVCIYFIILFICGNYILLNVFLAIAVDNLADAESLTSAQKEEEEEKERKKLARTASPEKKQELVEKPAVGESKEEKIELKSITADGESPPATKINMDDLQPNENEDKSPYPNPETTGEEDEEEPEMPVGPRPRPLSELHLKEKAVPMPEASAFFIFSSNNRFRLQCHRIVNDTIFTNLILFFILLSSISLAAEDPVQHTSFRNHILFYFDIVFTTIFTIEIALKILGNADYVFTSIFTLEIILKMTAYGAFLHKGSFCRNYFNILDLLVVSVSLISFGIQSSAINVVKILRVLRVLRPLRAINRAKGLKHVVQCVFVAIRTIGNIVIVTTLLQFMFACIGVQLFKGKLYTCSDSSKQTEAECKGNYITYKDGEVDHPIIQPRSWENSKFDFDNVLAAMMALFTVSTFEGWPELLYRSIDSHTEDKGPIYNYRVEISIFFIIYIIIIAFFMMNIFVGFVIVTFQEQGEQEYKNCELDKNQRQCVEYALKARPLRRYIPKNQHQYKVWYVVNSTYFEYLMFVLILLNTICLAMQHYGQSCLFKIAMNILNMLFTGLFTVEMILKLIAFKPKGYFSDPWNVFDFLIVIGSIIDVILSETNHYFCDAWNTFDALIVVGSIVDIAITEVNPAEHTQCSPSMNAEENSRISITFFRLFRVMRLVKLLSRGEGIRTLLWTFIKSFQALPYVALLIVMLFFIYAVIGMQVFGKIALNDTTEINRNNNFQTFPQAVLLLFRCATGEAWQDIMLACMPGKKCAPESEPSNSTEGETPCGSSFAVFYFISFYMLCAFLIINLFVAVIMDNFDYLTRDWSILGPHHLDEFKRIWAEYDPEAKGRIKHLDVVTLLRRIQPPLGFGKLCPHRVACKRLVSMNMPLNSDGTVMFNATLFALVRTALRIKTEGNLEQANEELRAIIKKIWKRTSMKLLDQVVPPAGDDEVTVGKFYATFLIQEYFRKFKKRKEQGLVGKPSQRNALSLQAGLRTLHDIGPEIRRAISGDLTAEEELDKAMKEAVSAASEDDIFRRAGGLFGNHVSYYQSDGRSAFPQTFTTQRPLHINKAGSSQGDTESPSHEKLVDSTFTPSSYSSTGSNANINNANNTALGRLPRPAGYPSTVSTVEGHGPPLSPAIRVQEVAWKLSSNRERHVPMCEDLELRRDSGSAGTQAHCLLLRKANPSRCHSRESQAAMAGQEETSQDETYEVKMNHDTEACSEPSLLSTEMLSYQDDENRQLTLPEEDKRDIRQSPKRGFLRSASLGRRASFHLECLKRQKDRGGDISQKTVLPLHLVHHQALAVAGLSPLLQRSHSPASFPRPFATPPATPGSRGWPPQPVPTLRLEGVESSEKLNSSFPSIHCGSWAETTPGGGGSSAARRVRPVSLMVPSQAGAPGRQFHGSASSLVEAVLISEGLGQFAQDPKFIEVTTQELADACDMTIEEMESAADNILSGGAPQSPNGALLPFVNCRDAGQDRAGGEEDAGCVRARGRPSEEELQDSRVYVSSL

[9] = biological target: T2, Probable G-protein coupled receptor 142 (Homo sapiens, UniProt Q7Z601); experiment: Agonist activity at human GPR142 expressed in CHO cells measured after 30 to 60 mins by IP-One assay; type: cell-based
T2 sequence (Q7Z601 whole entry): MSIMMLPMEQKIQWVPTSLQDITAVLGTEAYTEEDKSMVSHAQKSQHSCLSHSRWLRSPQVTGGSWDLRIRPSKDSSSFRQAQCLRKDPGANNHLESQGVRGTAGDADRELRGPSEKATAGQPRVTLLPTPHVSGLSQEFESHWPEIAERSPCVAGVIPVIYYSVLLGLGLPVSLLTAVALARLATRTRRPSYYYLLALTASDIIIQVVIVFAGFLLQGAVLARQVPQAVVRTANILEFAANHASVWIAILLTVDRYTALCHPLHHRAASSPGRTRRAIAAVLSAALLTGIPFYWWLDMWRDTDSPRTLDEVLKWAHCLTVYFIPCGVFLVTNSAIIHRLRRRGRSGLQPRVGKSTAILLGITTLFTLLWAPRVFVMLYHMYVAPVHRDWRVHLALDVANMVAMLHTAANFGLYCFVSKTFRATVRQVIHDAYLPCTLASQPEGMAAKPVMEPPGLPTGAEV

[10] = Plasma clearance in Sprague-Dawley rat at 1 mg/kg, iv or 2 mg/kg, po; type: ADME, organism-based
[11] = biological target: Sodium channel protein type 5 subunit alpha (Homo sapiens, UniProt Q14524); experiment: Inhibition of Nav1.5 (unknown origin)
Sodium channel protein type 5 subunit alpha, sequence (Q14524 whole entry): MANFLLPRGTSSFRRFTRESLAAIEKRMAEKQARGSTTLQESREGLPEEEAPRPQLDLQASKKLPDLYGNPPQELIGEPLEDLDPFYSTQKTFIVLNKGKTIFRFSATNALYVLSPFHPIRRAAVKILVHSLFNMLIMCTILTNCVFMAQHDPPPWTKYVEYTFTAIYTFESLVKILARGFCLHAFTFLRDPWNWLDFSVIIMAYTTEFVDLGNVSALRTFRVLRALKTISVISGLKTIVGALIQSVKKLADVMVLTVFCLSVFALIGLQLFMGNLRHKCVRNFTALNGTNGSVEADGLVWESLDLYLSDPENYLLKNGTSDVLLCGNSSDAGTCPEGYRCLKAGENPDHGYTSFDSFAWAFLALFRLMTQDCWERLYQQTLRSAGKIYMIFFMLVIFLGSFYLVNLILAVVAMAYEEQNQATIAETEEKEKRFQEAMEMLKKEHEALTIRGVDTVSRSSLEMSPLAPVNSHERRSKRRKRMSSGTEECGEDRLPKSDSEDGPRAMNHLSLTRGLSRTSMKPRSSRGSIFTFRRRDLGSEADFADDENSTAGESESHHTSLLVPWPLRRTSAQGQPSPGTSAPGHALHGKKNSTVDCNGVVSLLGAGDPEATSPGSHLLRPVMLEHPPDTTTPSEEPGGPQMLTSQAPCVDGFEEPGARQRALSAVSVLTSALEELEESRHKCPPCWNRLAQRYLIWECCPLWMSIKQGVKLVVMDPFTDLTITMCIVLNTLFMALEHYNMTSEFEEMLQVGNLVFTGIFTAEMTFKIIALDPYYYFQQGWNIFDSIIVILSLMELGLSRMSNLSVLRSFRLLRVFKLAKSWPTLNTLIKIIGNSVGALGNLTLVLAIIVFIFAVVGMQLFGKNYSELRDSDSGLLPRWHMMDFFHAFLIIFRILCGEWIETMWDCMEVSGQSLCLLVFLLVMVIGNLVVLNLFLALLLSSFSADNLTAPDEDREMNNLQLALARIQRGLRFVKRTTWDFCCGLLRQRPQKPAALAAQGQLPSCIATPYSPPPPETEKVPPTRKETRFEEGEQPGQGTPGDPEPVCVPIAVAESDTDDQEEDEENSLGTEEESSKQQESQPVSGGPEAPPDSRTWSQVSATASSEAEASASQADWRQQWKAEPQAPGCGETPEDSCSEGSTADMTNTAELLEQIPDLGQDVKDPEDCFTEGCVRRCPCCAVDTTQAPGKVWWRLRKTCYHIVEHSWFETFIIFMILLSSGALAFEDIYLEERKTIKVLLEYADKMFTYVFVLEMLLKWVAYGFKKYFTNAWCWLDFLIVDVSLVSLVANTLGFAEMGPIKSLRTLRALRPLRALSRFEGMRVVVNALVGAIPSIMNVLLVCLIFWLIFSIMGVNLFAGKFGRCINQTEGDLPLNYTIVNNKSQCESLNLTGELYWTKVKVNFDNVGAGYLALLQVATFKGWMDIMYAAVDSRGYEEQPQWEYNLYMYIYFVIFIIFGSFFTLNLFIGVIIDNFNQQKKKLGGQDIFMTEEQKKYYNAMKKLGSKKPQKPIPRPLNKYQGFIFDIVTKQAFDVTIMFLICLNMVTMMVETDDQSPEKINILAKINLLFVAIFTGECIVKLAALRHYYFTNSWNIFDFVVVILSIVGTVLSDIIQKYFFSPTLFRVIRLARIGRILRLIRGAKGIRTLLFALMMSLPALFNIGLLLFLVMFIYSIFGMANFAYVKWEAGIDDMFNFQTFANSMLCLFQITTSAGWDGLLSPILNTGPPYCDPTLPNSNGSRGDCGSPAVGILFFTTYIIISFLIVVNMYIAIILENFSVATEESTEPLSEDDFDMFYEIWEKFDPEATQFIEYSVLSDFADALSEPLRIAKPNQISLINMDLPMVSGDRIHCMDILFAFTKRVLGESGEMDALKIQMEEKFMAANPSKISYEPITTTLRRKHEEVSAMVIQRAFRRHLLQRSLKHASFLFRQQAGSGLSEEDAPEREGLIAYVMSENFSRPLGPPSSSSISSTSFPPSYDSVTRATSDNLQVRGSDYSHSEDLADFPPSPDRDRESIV

[12] = biological target: T1, Probable G-protein coupled receptor 142; experiment: Agonist activity at mouse GPR142 expressed in CHO cells measured after 30 to 60 mins by IP-One assay; type: cell-based
[13] = Drug level in fasted C57BL/6 mouse plasma at 1 mg/kg, po measured after 2.5 hrs post dose; type: ADME, organism-based
Procedure, shortened: (§1)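 Plasma sampled from the oral glucose tolerance test mice (5 g/kg dextrose challenge) at 2.5 h after oral dosing. Total drug level measured; free level derived using the unbound plasma fraction.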

[14] = Half life in Sprague-Dawley rat at 1 mg/kg, iv or 2 mg/kg, po; type: ADME, organism-based; conditions: in vivo
[15] = Drug level in fasted C57BL/6 mouse plasma at 30 mg/kg, po measured after 2.5 hrs post dose; type: ADME, organism-based; procedure, shortened: as §1
[16] = biological target: T3, Probable G-protein coupled receptor 142 (Mus musculus) (UniProt Q7TQN9); experiment: Agonist activity at GPR142 in mouse islets assessed as potentiation of glucose-stimulated insulin secretion at 3 to 10 uM in presence of 16 mM glucose
T3 sequence (whole entry): T1 sequence (Q7TQN9 whole entry)
Procedure, shortened: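 Ex vivo insulin secretion in freshly isolated mouse islets, tested at low (2 mM) and high (16 mM) glucose. GLP-1 was run as a reference in the same experiment. Each treatment was compared with vehicle by 1-way ANOVA.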

[17] = biological target: T2, Probable G-protein coupled receptor 142; experiment: Agonist activity at human GPR142 expressed in CHO cells measured for 3 to 5 mins by Fluo-4AM dye-based FLIPR assay; type: cell-based
Mus musculus [18] = experiment: Antihyperglycemic activity in fasted C57BL/6 mouse assessed as reduction in glucose AUC (0 to 120 mins) at 1 mg/kg, po administered prior to dextrose challenge by oral glucose tolerance test; type: functional; set-up: scale not given: the % may be the effect or the level left
Procedure, shortened: (§2)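 Lean mice given the compound orally (1 to 30 mpk), then orally challenged with 5 g/kg dextrose. Glucose excursion expressed as AUC0–120 min reduction versus vehicle. N = 7 per group; ANOVA with Dunnett's post-test.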

[19] = Solubility of the compound in PBS at pH 2; type: physicochemical
Mus musculus [20] = experiment: Antihyperglycemic activity in fasted C57BL/6 mouse assessed as reduction in glucose AUC (0 to 120 mins) at 30 mg/kg, po administered prior to dextrose challenge by oral glucose tolerance test; type: functional; set-up: scale not given: the % may be the effect or the level left; procedure, shortened: as §2
[21] = Lipophilicity, log D of the compound at pH 7; type: physicochemical; conditions: buffer
[22] = Fraction unbound in fasted C57BL/6 mouse plasma at 30 mg/kg, po measured after 2.5 hrs post dose; type: ADME, organism-based; conditions: in vivo
Cytochrome P450 3A4 = Cytochrome P450 3A4 (Homo sapiens, UniProt P08684); experiment: Inhibition of CYP3A4 (unknown origin); type: ADME
[23] = Fraction unbound in Sprague-Dawley rat plasma at 1 mg/kg, iv or 2 mg/kg, po; type: ADME, organism-based
[24] = Apparent permeability in pig LLC-PK1 cells at 5 uM measured after 3 hrs; type: ADME, cell-based, Sus scrofa
[25] = Solubility of the compound in PBS at pH 7; type: physicochemical
Mus musculus [26] = experiment: Antihyperglycemic activity in fasted C57BL/6 mouse assessed as reduction in glucose AUC (0 to 120 mins) at 3 mg/kg, po administered prior to dextrose challenge by oral glucose tolerance test; type: functional; set-up: scale not given: the % may be the effect or the level left; procedure, shortened: as §2
[27] = Drug level in fasted C57BL/6 mouse plasma at 3 mg/kg, po measured after 2.5 hrs post dose; type: ADME, organism-based; procedure, shortened: as §1

remaining at 0.5 h, 1 µM [1]: 63%
remaining at 0.5 h, 1 µM [2]: 56%
CL free [3]: 1000 mL/min/kg
EC50 [4]: 0.027 µM
IC50 (Cytochrome P450 2D6): 9.4 µM
bioavailability [6]: 56%
remaining at 0.5 h, 1 µM [7]: 75%
EC50 [9]: 0.012 µM
clearance [10]: 13 mL/min/kg
EC50 [12]: 0.003 µM
concentration at 2.5 h [13]: 44 nM
half-life [14]: 54 min
concentration at 2.5 h [15]: 11500 nM
Activity [16]: Active
EC50 [17]: 0.025 µM
solubility [19]: 170 µM (≈ 72.6 µg/mL)
logD [21]: 2.42
Cp(f) [22]: 149 nM
IC50 (Cytochrome P450 3A4): 15 µM
fraction unbound [23]: 0.013
Papp at 3 h, 5 µM [24]: 28 ×10⁻⁶ cm/s
solubility [25]: 5 µM (≈ 2.14 µg/mL)
concentration at 2.5 h [27]: 274 nM
SMILES: Cc1nccn1-c1ccc(-c2cn(CC(=O)Nc3cccc(Cl)c3Cl)nn2)cc1
Activity (Mus musculus [5]): Dose-dependent effect
IC50 [8]: 21 µM
IC50 [11]: 21 µM
Activity (Mus musculus [18]): 49%
Activity (Mus musculus [20]): 89%
Activity (Mus musculus [26]): 79%
